ChEMBL document CHEMBL4699430, “Continuous flow synthesis of lipophilic cations derived from benzoic acid as new cytotoxic chemical entities in human head and neck carcinoma cell lines” (RSC Med Chem, 2020)
pIC50: −log10 of the molar value. The source made the active and inactive calls. No cut-off for these calls is given here.

What was measured:
[1] = Selectivity index, ratio of IC50 for human OKF-6/TERT cells to IC50 for human SCC-15 cells after 48 hrs by MTT assay; format: toxicity; conditions: OKF-6/TERT cells versus SCC-15 cells
Procedure, shortened: (§1)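 Selectivity index at 48 h is the ratio of the OKF-6/TERT IC50 to the tumour-line IC50. Each IC50 comes from a sigmoidal, variable-slope dose–response curve of the MTT viability assay (1 × 10^4 cells per well, 48 h exposure, absorbance at 570 nm).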

[2] = system: HEp-2; test: Induction of apoptosis in human Hep-2 cells at 2.5 uM incubated for 48 hrs by annexin-V FITC and PI staining based flow cytometric analysis; format: functional, cell-based
Procedure, shortened: (§2)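 Cells at 1 × 10^5 per mL exposed to 2.5 μM compound for 48 h at 37 °C in 5% CO2, with 10 μM staurosporine as positive control. Cells stained 5 min at room temperature with annexin V-FITC (488/530) and PI (488/575) in binding buffer; 10 000 events recorded by flow cytometry. Mean ± SD of at least three experiments; ANOVA with Bonferroni post-test.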

[3] = Cytotoxicity against human OKF-6/TERT cells assessed as reduction in cell viability measured after 48 hrs by MTT assay; format: cell-based; conditions: OKF6, 48 h
Procedure, shortened: (§3)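 Cells seeded at 1 × 10^4 per well and left 24 h, then exposed to increasing concentrations for 24, 48 or 72 h. After two PBS washes, 0.5 mg/mL MTT applied for 2 h. Formazan dissolved in DMSO and absorbance read at 570 nm. IC50 taken from a variable-slope dose–response curve.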

[4] = system: HEp-2; test: Cytotoxicity against human HEp-2 cells assessed as reduction in cell viability measured after 48 hrs by MTT assay; format: functional, cell-based; conditions: HEp-2, 48 h; procedure, shortened: as §3
[5] = Selectivity index, ratio of IC50 for human OKF-6/TERT cells to IC50 for human CAL27 cells after 48 hrs by MTT assay; format: toxicity; conditions: OKF-6/TERT cells versus CAL27 cells, read-out: Ratio IC50; procedure, shortened: as §1
[6] = system: CAL-27; test: Induction of mitochondrial membrane potential loss in human CAL-27 cells at 2.5 to 30 uM by flow cytometry; conditions: dose microM 2.5-30
[7] = system: CAL-27; test: Induction of apoptosis in human CAL-27 cells assessed as increase in caspase 3 activity at 2.5 to 5 uM incubated for 24 hrs by flow cytometry; format: functional, cell-based; conditions: dose 2.5 µM
Procedure, shortened: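 Cal-27 cells seeded at 5 × 10^5 per well and grown 24 h at 37 °C, then exposed to two concentrations for 24 h. Cells fixed and permeabilised 30 min at 4 °C in the dark, stained 30 min with PE anti-active caspase-3 antibody, and read by flow cytometry at 488 ex/617 em.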

[8] = Selectivity index, ratio of IC50 for human OKF-6/TERT cells to IC50 for human HEp-2 cells after 48 hrs by MTT assay; format: toxicity; conditions: OKF-6/TERT cells versus HEp-2 cells; procedure, shortened: as §1
[9] = system: CAL-27; test: Cytotoxicity against human CAL-27 cells assessed as reduction in cell viability measured after 48 hrs by MTT assay; format: functional, cell-based; conditions: CAL-27, 48 h; procedure, shortened: as §3
[10] = system: CAL-27; test: Induction of apoptosis in human CAL-27 cells at 2.5 uM incubated for 48 hrs by annexin-V FITC and PI staining based flow cytometric analysis; format: functional, cell-based; procedure, shortened: as §2
[11] = system: CAL-27; test: Anticlonogenic activity against human CAL-27 cells assessed as reduction in colony formation incubated for 24 hrs followed supplementation with fresh medium without compound measured after 120 hrs by colony formation assay; format: functional, cell-based
Procedure, shortened: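 Cal-27 cells, 1 × 10^3 per well, grown 24 h at 37 °C in 5% CO2, then exposed 24 h to a range of concentrations. Medium then replaced with compound-free medium and growth continued 120 h. Colonies stained 30 min with crystal violet (0.5% in methanol), photographed and counted. Three independent experiments; ANOVA with Bonferroni post-test.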

[12] = system: HEp-2; test: Induction of mitochondrial membrane potential loss in human Hep-2 cells at 2.5 to 30 uM by flow cytometry; conditions: dose microM 2.5-30
[13] = system: CAL-27; test: Decrease in intracellular ATP levels in human CAL-27 cells at 10 to 50 uM incubated for 4 hrs by CellTiter-Glo luminescent assay; conditions: dose microM 10-50, time 4.0 hrs
[14] = system: CAL-27; test: Induction of mitochondrial uncoupling in human CAL-27 cells assessed as oxygen consumption rate measured by Clark-type oxygen electrode method; conditions: Mitochondria, dose microM 10-50
Procedure, shortened: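 Polarographic Clark-electrode assay on 5 × 10^6 trypsinised Cal-27 cells (cultured to 80% confluence). Cells held in 0.6 mL PBS, pH 7.4, at 25 °C with 8.3 mM L-glutamine. Respiration first inhibited with 2.5 μg/mL oligomycin, then compound added at increasing concentrations. OCR compared with full uncoupling by 0.133 μM CCCP.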

[15] = system: SCC-15; test: Cytotoxicity against human SCC-15 cells assessed as reduction in cell viability measured after 48 hrs by MTT assay; format: functional, cell-based; conditions: SCC-15, 48 h; procedure, shortened: as §3
[16] = system: HEp-2; test: Decrease in intracellular ATP levels in human Hep-2 cells at 10 to 50 uM incubated for 4 hrs by CellTiter-Glo luminescence assay; conditions: dose microM 10-50, time 4.0 hrs
[17] = system: CAL-27; test: Uncoupling of mitochondrial oxidative phosphorylation in human CAL-27 cells assessed as increase in oxygen consumption rate by Clark electrode based assay; conditions: Mitochondria

Row | SMILES | selectivity ratio at 48 h ([1]; read-out: Ratio IC50) | Activity [2] | pIC50 [3] | pIC50 [4] | selectivity ratio at 48 h [5] | Activity [6] | Activity [7] | selectivity ratio at 48 h ([8]; read-out: Ratio IC50) | pIC50 [9] | Activity [10] | Activity [11] | Activity [12] | Activity [13] | Activity [14] | pIC50 [15] | Activity [16] | Activity [17] | selectivity ratio at 48 h [1] | selectivity ratio at 48 h [8]
1 | O=C(OCCCCCCCCCC[P+](c1ccccc1)(c1ccccc1)c1ccccc1)c1cc(O)ccc1O | 4.9 | Active | 4.88 | 5.25 | 6 | Active | Active | 2.3 | 5.66 | Active | Dose-dependent effect | Active | Active | Dose-dependent effect | 5.57 | Active | – | – | –
2 | O=C(OCCCCCCCCCC[P+](c1ccccc1)(c1ccccc1)c1ccccc1)c1cc(O)c(O)c(O)c1 | 4.4 | Active | 4.88 | 4.90 | 3.8 | Active | Active | 1 | 5.47 | Active | Dose-dependent effect | Active | – | Dose-dependent effect | 5.52 | Active | Active | – | –
3 | O=C(OCCCCCCCCCC[P+](c1ccccc1)(c1ccccc1)c1ccccc1)c1ccccc1O | 4 | Active | 4.90 | 5.37 | 5.5 | Active | Active | 3 | 5.64 | Active | Dose-dependent effect | Active | – | Dose-dependent effect | 5.49 | Active | Active | – | –
4 | O=C(OCCCCCCCCCC[P+](c1ccccc1)(c1ccccc1)c1ccccc1)c1cccc(O)c1O | – | Active | 5.12 | 5.08 | 4.7 | Active | Active | – | 5.80 | Active | Dose-dependent effect | Active | Active | Dose-dependent effect | 5.54 | Active | – | 4.9 | 2.3
